In publication PMC5042352 (Analytical methods : advancing methods and applications, 2016):
Where two headings read alike, the source gives them in different places.

Tests used:
[1] = Stability of the analytes in human plasma at QC levels; assay type: in vitro ADME; settings: for Short-term Dev. (%) / Short-term MCM ± SD: 6 h, r.t.; for Short-term Dev. (%) / Short-term MCM ± SD / Long-term Dev. (%) / Long-term MCM ± SD / Freeze–thaw Dev. (%) / Freeze–thaw MCM ± SD: human plasma; for Short-term Dev. (%) / Short-term MCM ± SD / Long-term Dev. (%) / Long-term MCM ± SD / The autosampler Dev. (24h, %) / The autosampler MCM ± SD (24h) / The autosampler Dev. (48h, %) / The autosampler MCM ± SD (48h) / Freeze–thaw Dev. (%) / Freeze–thaw MCM ± SD: n = 5; for Long-term Dev. (%) / Long-term MCM ± SD: 40 days; for Long-term Dev. (%) / Long-term MCM ± SD / Freeze–thaw Dev. (%) / Freeze–thaw MCM ± SD: −40 °C; for The autosampler Dev. (24h, %) / The autosampler MCM ± SD (24h) / The autosampler Dev. (48h, %) / The autosampler MCM ± SD (48h): autosampler r.t.; for Freeze–thaw Dev. (%) / Freeze–thaw MCM ± SD: four cycles
Procedure, shortened: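 QC plasma made by spiking working solution into drug-free human plasma (1:9); the phosphate ester is pre-stabilised with 2M sodium cacodylate and 50% KF. Freeze-thaw: frozen at −40 °C for 24 h, thawed at 25 °C. Short-term: 6 h at room temperature. Long-term: −40 °C for 40 days. Quantified by UPLC-MS/MS against 1/x-weighted analyte/IS peak-area-ratio calibration curves.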

[2] = reported; cited from earlier work
[3] = assay type: in vivo, human (Chinese male healthy subjects); settings: for AUC0–∞ / Tmax / T½ (half-life of elimination) / AUC0–t: mean ± SD, n = 23; for Tmax / T½ (half-life of elimination): single i.m. injection; for AUC0–t: t = 4 h (BDP), 120 h (BOH), 360 h (B17P)

Row | SMILES | Short-term Dev. (%) ([1]; high QC) | Short-term MCM ± SD ([1]; high QC) | Long-term Dev. (%) ([1]; high QC) | Long-term MCM ± SD ([1]; high QC) | The autosampler Dev. (24h, %) ([1]; high QC) | The autosampler MCM ± SD (24h) ([1]; high QC) | The autosampler Dev. (48h, %) ([1]; high QC) | The autosampler MCM ± SD (48h) ([1]; high QC) | Freeze–thaw Dev. (%) ([1]; high QC) | Freeze–thaw MCM ± SD ([1]; high QC) | Short-term Dev. (%) ([1]; low QC) | Short-term MCM ± SD ([1]; low QC) | Long-term Dev. (%) ([1]; low QC) | Long-term MCM ± SD ([1]; low QC) | The autosampler Dev. (24h, %) ([1]; low QC) | The autosampler MCM ± SD (24h) ([1]; low QC) | The autosampler Dev. (48h, %) ([1]; low QC) | The autosampler MCM ± SD (48h) ([1]; low QC) | Freeze–thaw Dev. (%) ([1]; low QC) | Freeze–thaw MCM ± SD ([1]; low QC) | also measured
1 | CCC(=O)O[C@]1(C(=O)CO)[C@@H](C)C[C@H]2[C@@H]3CCC4=CC(=O)C=C[C@]4(C)[C@@]3(F)[C@@H](O)C[C@@]21C [B17P, betamethasone 17-monopropionate] | −8.39% | 3.435 ± 0.353 × 10^−9 mol·dm^−3 | 10.5% | 4.185 ± 0.616 × 10^−9 mol·dm^−3 | −12.14% | 3.295 ± 0.304 × 10^−9 mol·dm^−3 | −4.7% | 3.574 ± 0.531 × 10^−9 mol·dm^−3 | 2.2% | 3.832 ± 0.330 × 10^−9 mol·dm^−3 | 9.09% | 0.214 ± 0.020 × 10^−9 mol·dm^−3 | 4.54% | 0.205 ± 0.027 × 10^−9 mol·dm^−3 | 5.68% | 0.208 ± 0.022 × 10^−9 mol·dm^−3 | −5.68% | 0.185 ± 0.025 × 10^−9 mol·dm^−3 | 12.5% | 0.221 ± 0.335 × 10^−9 mol·dm^−3 | Short-term Dev. (%) ([1]; middle QC): 2.08%; Short-term MCM ± SD ([1]; middle QC): 1.196 ± 0.112 × 10^−9 mol·dm^−3; Long-term Dev. (%) ([1]; middle QC): 5.91%; Long-term MCM ± SD ([1]; middle QC): 1.241 ± 0.129 × 10^−9 mol·dm^−3; The autosampler Dev. (24h, %) ([1]; middle QC): 7.80%; The autosampler MCM ± SD (24h) ([1]; middle QC): 1.266 ± 0.094 × 10^−9 mol·dm^−3; The autosampler Dev. (48h, %) ([1]; middle QC): −5.02%; The autosampler MCM ± SD (48h) ([1]; middle QC): 1.114 ± 0.129 × 10^−9 mol·dm^−3; Freeze–thaw Dev. (%) ([1]; middle QC): 6.62%; Freeze–thaw MCM ± SD ([1]; middle QC): 1.250 ± 0.112 × 10^−9 mol·dm^−3; elimination half-life time [2]: 80.8 h; AUC0–∞ ([3]; Reference formulation): 281.7 ± 91.50 × 10^−9 mol·dm^−3·h^−1; Tmax ([3]; Reference formulation): 17.74 ± 13.04 h; T½ (half-life of elimination) ([3]; Reference formulation): 106.6 ± 35.93 h; AUC0–∞ ([3]; Test formulation): 305.4 ± 108.1 × 10^−9 mol·dm^−3·h^−1; Tmax ([3]; Test formulation): 19.83 ± 12.27 h; T½ (half-life of elimination) ([3]; Test formulation): 101.3 ± 39.43 h; AUC0–t ([3]; Test formulation): 259.2 ± 89.1 × 10^−9 mol·dm^−3·h^−1
2 | CCC(=O)OCC(=O)[C@@]1(O)[C@@H](C)C[C@H]2[C@@H]3CCC4=CC(=O)C=C[C@]4(C)[C@@]3(F)[C@@H](O)C[C@@]21C [B21P, betamethasone 21-monopropionate] | −8.64% | 3.944 ± 0.303 × 10^−9 mol·dm^−3 | −9.13% | 3.924 ± 0.078 × 10^−9 mol·dm^−3 | −8.3% | 3.960 ± 0.160 × 10^−9 mol·dm^−3 | −9.13% | 3.924 ± 0.171 × 10^−9 mol·dm^−3 | −2.48% | 4.211 ± 0.301 × 10^−9 mol·dm^−3 | 2.97% | 0.463 ± 0.062 × 10^−9 mol·dm^−3 | 8.42% | 0.488 ± 0.067 × 10^−9 mol·dm^−3 | 7.92% | 0.486 ± 0.020 × 10^−9 mol·dm^−3 | −0.5% | 0.448 ± 0.038 × 10^−9 mol·dm^−3 | 2.97% | 0.463 ± 0.024 × 10^−9 mol·dm^−3 | Short-term Dev. (%) ([1]; middle QC): −2.87%; Short-term MCM ± SD ([1]; middle QC): 1.873 ± 0.094 × 10^−9 mol·dm^−3; Long-term Dev. (%) ([1]; middle QC): −1.98%; Long-term MCM ± SD ([1]; middle QC): 1.891 ± 0.143 × 10^−9 mol·dm^−3; The autosampler Dev. (24h, %) ([1]; middle QC): 2.05%; The autosampler MCM ± SD (24h) ([1]; middle QC): 1.993 ± 0.129 × 10^−9 mol·dm^−3; The autosampler MCM ± SD (48h) ([1]; middle QC): 2.007 ± 0.156 × 10^−9 mol·dm^−3; Freeze–thaw Dev. (%) ([1]; middle QC): 1.08%; Freeze–thaw MCM ± SD ([1]; middle QC): 1.949 ± 0.147 × 10^−9 mol·dm^−3; plasma concentration in healthy subjects' plasma samples (detectability) ([3]; after i.m. injection of the compound medicine BSP and BDP): slightly above the LLOQ
3 | CCC(=O)OCC(=O)[C@@]1(OC(=O)CC)[C@@H](C)C[C@H]2[C@@H]3CCC4=CC(=O)C=C[C@]4(C)[C@@]3(F)[C@@H](O)C[C@@]21C [BDP, betamethasone dipropionate] | −0.51% | 44.42 ± 0.893 × 10^−9 mol·dm^−3 | 4.01% | 46.43 ± 1.399 × 10^−9 mol·dm^−3 | −6.84% | 41.59 ± 1.016 × 10^−9 mol·dm^−3 | −2.95% | 43.33 ± 1.131 × 10^−9 mol·dm^−3 | 0.68% | 44.94 ± 1.177 × 10^−9 mol·dm^−3 | 4.0% | 0.258 ± 0.048 × 10^−9 mol·dm^−3 | −3.2% | 0.240 ± 0.012 × 10^−9 mol·dm^−3 | −11.2% | 0.220 ± 0.016 × 10^−9 mol·dm^−3 | −10.4% | 0.222 ± 0.020 × 10^−9 mol·dm^−3 | 11.2% | 0.276 ± 0.042 × 10^−9 mol·dm^−3 | Short-term Dev. (%) ([1]; middle QC): 2.04%; Short-term MCM ± SD ([1]; middle QC): 4.746 ± 0.155 × 10^−9 mol·dm^−3; Long-term Dev. (%) ([1]; middle QC): 1.80%; Long-term MCM ± SD ([1]; middle QC): 4.734 ± 0.141 × 10^−9 mol·dm^−3; The autosampler Dev. (24h, %) ([1]; middle QC): −7.45%; The autosampler MCM ± SD (24h) ([1]; middle QC): 4.304 ± 0.123 × 10^−9 mol·dm^−3; The autosampler Dev. (48h, %) ([1]; middle QC): −5.68%; The autosampler MCM ± SD (48h) ([1]; middle QC): 4.387 ± 0.103 × 10^−9 mol·dm^−3; Freeze–thaw Dev. (%) ([1]; middle QC): 3.45%; Freeze–thaw MCM ± SD ([1]; middle QC): 4.811 ± 0.135 × 10^−9 mol·dm^−3; elimination half-life time [2]: 0.43 h
4 | C[C@H]1C[C@H]2[C@@H]3CCC4=CC(=O)C=C[C@]4(C)[C@@]3(F)[C@@H](O)C[C@]2(C)[C@@]1(O)C(=O)CO [BOH, betamethasone] | 8.02% | 64.74 ± 5.074 × 10^−9 mol·dm^−3 | −12.3% | 52.55 ± 2.816 × 10^−9 mol·dm^−3 | −10.82% | 53.47 ± 2.906 × 10^−9 mol·dm^−3 | 6.68% | 63.95 ± 3.102 × 10^−9 mol·dm^−3 | 5.54% | 63.29 ± 2.673 × 10^−9 mol·dm^−3 | 9.63% | 0.610 ± 0.048 × 10^−9 mol·dm^−3 | 7.34% | 0.597 ± 0.064 × 10^−9 mol·dm^−3 | 5.04% | 0.584 ± 0.056 × 10^−9 mol·dm^−3 | 2.29% | 0.569 ± 0.087 × 10^−9 mol·dm^−3 | 3.67% | 0.577 ± 0.038 × 10^−9 mol·dm^−3 | Short-term Dev. (%) ([1]; middle QC): 8.82%; Short-term MCM ± SD ([1]; middle QC): 10.87 ± 0.633 × 10^−9 mol·dm^−3; Long-term Dev. (%) ([1]; middle QC): 5.78%; Long-term MCM ± SD ([1]; middle QC): 10.57 ± 0.577 × 10^−9 mol·dm^−3; The autosampler MCM ± SD (24h) ([1]; middle QC): 10.20 ± 0.505 × 10^−9 mol·dm^−3; The autosampler Dev. (48h, %) ([1]; middle QC): 3.89%; The autosampler MCM ± SD (48h) ([1]; middle QC): 10.38 ± 0.513 × 10^−9 mol·dm^−3; Freeze–thaw Dev. (%) ([1]; middle QC): 4.88%; Freeze–thaw MCM ± SD ([1]; middle QC): 10.48 ± 0.645 × 10^−9 mol·dm^−3; AUC0–∞ ([3]; Reference formulation): 915.3 ± 206.5 × 10^−9 mol·dm^−3·h^−1; AUC0–∞ ([3]; Test formulation): 856.6 ± 269.4 × 10^−9 mol·dm^−3·h^−1; AUC0–t ([3]; Test formulation): 820.2 ± 249.4 × 10^−9 mol·dm^−3·h^−1
5 | C[C@H]1C[C@H]2[C@@H]3CCC4=CC(=O)C=C[C@]4(C)[C@@]3(F)[C@@H](O)C[C@]2(C)[C@@]1(O)C(=O)COP(=O)([O-])[O-].[Na+].[Na+] [BSP, betamethasone sodium phosphate] | −3.78% | 310.9 ± 14.43 × 10^−9 mol·dm^−3 | −1.02% | 320.0 ± 10.35 × 10^−9 mol·dm^−3 | −2.94% | 313.6 ± 35.39 × 10^−9 mol·dm^−3 | 11.19% | 359.2 ± 22.46 × 10^−9 mol·dm^−3 | −2.50% | 315.1 ± 4.665 × 10^−9 mol·dm^−3 | −1.19% | 4.988 ± 0.250 × 10^−9 mol·dm^−3 | −1.07% | 4.994 ± 0.560 × 10^−9 mol·dm^−3 | 4.03% | 5.252 ± 0.696 × 10^−9 mol·dm^−3 | 10.63% | 5.585 ± 0.616 × 10^−9 mol·dm^−3 | −2.84% | 4.905 ± 0.357 × 10^−9 mol·dm^−3 | Short-term Dev. (%) ([1]; middle QC): −2.55%; Short-term MCM ± SD ([1]; middle QC): 39.36 ± 5.767 × 10^−9 mol·dm^−3; Long-term Dev. (%) ([1]; middle QC): −1.06%; Long-term MCM ± SD ([1]; middle QC): 39.94 ± 5.576 × 10^−9 mol·dm^−3; The autosampler Dev. (24h, %) ([1]; middle QC): 1.08%; The autosampler MCM ± SD (24h) ([1]; middle QC): 40.83 ± 5.209 × 10^−9 mol·dm^−3; The autosampler Dev. (48h, %) ([1]; middle QC): 9.88%; The autosampler MCM ± SD (48h) ([1]; middle QC): 44.38 ± 5.581 × 10^−9 mol·dm^−3; Freeze–thaw Dev. (%) ([1]; middle QC): −2.67%; Freeze–thaw MCM ± SD ([1]; middle QC): 39.30 ± 5.785 × 10^−9 mol·dm^−3; stability in human blank plasma ([1]; without stabilizer (sodium cacodylate, potassium fluoride)): labile
